# Experimental data of several laboratories.
# Each line is one published result; the experiments were not run side by side.
# Organism: Klebsiella pneumoniae
Structure (SMILES),assay,system,setting,quantity,value
CC(C)(C)OC(=O)N[C@H]1CCN(c2cc(C(=O)NCC(=O)O)ccc2NC(=O)c2cc(Br)c(Br)[nH]2)C1,"microbial growth, broth dilution",ATCC700603,,MIC,> 32 µg/mL
CC(C)(O/N=C(\C(=O)N[C@@H]1C(=O)N2C(C(=O)[O-])=C(C[n+]3ccccc3)CS[C@H]12)c1csc(N)n1)C(=O)O,"microbial growth, broth dilution",ATCC13883,20 h,MIC,< 0.5 µg/mL
C[C@@H](O)[C@H]1C(=O)N2C(C(=O)O)=C(SCCNC=N)C[C@H]12,"microbial growth, broth dilution",,,MIC,0.5 µg/mL
COc1cc(C=Nc2cccc(O)c2)ccc1O,"microbial growth, disc diffusion",,"2000 µg/mL, 24 h",inhibition zone,15.5 mm
C[C@H]1COc2c(N3CCN(C)CC3)c(F)cc3c(=O)c(C(=O)O)cn1c23,"microbial growth, broth dilution",,,MIC,> 16 µg/mL
COc1cc(C=Nc2ccc(C)cc2Cl)ccc1O,"microbial growth, disc diffusion",,"2000 µg/mL, 24 h",inhibition zone,15 mm
Cc1[nH]c(C(=O)Nc2ccc(C(=O)NCc3n[nH]c(=O)o3)cc2N2CCN(C(=O)OC(C)(C)C)CC2)c(Cl)c1Cl,"microbial growth, broth dilution",ATCC700603,,MIC,> 32 µg/mL
C[C@@H](O)[C@H]1C(=O)N2C(C(=O)O)=C(SCCN=CN)C[C@H]12,"microbial growth, disc diffusion",,"2000 µg/mL, 24 h",inhibition zone,20.5 mm
Cc1[nH]c(C(=O)Nc2ccc(C(=O)NCC(=O)O)cc2N2CC[C@@H](N)C2)c(Cl)c1Cl.Cl,"microbial growth, broth dilution",ATCC700603,,MIC,> 32 µg/mL
C[C@@H](O)[C@H]1C(=O)N2C(C(=O)O)=C(S[C@@H]3CN[C@H](C(=O)N(C)C)C3)[C@H](C)[C@H]12,"microbial growth, broth dilution",,clinical isolate,MIC90,1020 µg/mL
CC(C)(O/N=C(\C(=O)N[C@@H]1C(=O)N2C(C(=O)[O-])=C(C[n+]3ccccc3)CS[C@H]12)c1csc(N)n1)C(=O)O,"microbial growth, disc diffusion",,"2000 µg/mL, 24 h",inhibition zone,12 mm
C[C@H]1COc2c(N3CCN(C)CC3)c(F)cc3c(=O)c(C(=O)O)cn1c23,microbial killing,ATCC27736,,MBC,0.06 µg/mL
